Experimental findings from ChEMBL document CHEMBL3045155, “Design, synthesis, and insecticidal activities of novel monohalovinylated pyrethroids” (2011) are described below.

Type in all cases: functional
Test [1] concerns Culex pipiens pallens. Description: Potency index, ratio of LC50 for cypermethrin to LC50 for test compound against Culex pipiens pallens (mosquito) fourth-instar larvae assessed as insect mortality measured 24 hr post compound exposure by dipping method.
For the next test, the system named is Mythimna separata. Description: Insecticidal activity against Mythimna separata (Oriental armyworm) grown on compound pre-treated corn leaves assessed as insect mortality measured 48 hr post compound exposure. In a few lines:
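Leaves on filter paper in Petri dishes dipped 5 s in test solutions (acetone, diluted with water) and air-dried, then infested with 10 third-instar larvae; concentrations 500.0 down to 0.25 mg L-1; triplicate per concentration; 26 ± 1 °C, 70 ± 10% RH; percentage mortality at 48 h.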

Test [2] relates to Culex pipiens pallens. Description: Insecticidal activity against Culex pipiens pallens (mosquito) fourth-instar larvae assessed as insect mortality measured 24 hr post compound exposure by dipping method. To be noted: for LC50: Culex pipiens, 24 h.

In brackets after ≈: the same amount, converted by molar mass.

In general, LC50 refers to the concentration lethal to half of the exposed cells or organisms. `CC1(C)[C@H](C(=O)O[C@H](C#N)c2cccc(Oc3ccccc3)c2)[C@@H]1C=C(Br)Br` [DELTAMETHRIN]: the RatioLC50 in the test with Culex pipiens pallens [1] amounted to 883. Further, in the test with Mythimna separata, the LC50 stood at 0.149 µg/mL (≈ 0.294 µM). Also, in the test with Culex pipiens pallens [2], the LC95 was 0.0033 µg/mL (≈ 0.00653 µM) and the LC50 came out at 0.0012 µg/mL (≈ 0.00238 µM).
Regarding `CC1(C)[C@H](/C=C/Cl)[C@H]1CC(=O)OCc1c(F)c(F)cc(F)c1F` (relative stereo), the RatioLC50 with Culex pipiens pallens [1] came to 4.3. Besides, in the test on Culex pipiens pallens [2], the LC95 is 0.358 µg/mL (≈ 1.02 µM) and the LC50 was 0.249 µg/mL (≈ 0.71 µM).
For the compound `CC1(C)C(C=C(Cl)Cl)C1C(=O)OC(C#N)c1cccc(Oc2ccccc2)c1` (stereo not drawn) [ALPHA-CYPERMETHRIN], the RatioLC50 in the test with Culex pipiens pallens [1] is reported as 100. Further, in the test with Culex pipiens pallens [2], the LC95 was found to be 0.0286 µg/mL (≈ 0.0687 µM) and the LC50 was found to be 0.0106 µg/mL (≈ 0.0255 µM).
`C=CCC1=C(C)C(COC(=O)C[C@H]2[C@@H](/C=C/Br)C2(C)C)CC1=O` (relative stereo): the RatioLC50 in the test with Culex pipiens pallens [1] is given as 2.4. Moreover, in the test with Culex pipiens pallens [2], the LC95 was 0.7054 µg/mL (≈ 1.85 µM) and the LC50 stood at 0.44 µg/mL (≈ 1.15 µM).
